The source made the active and inactive calls. The calls are words filed in the database; no cut-off is given here.
Experiments:
RT-112 [1] = test: Growth inhibition of human RT112 cells at 1000 uM measured after 5 mins by Celltiter-Glo luminescent cell viability assay; type: functional, cell-based
Procedure, shortened: (§1)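 Cells seeded 10000/well, 24 h, then exposed in ATCC-recommended medium to 62.5–2000 μM (two-fold steps) or vehicle for the set time (5–60 min), then normal medium. After 24 h, plates equilibrated 30 min at room temperature, CellTiter-Glo added, 2 min at room temperature, luminescence read. Survival relative to vehicle control; quadruplicate.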

RT-112 [2] = test: Growth inhibition of human RT112 cells at 500 uM by Celltiter-Glo luminescent cell viability assay; type: functional, cell-based; details: TDE = time-dependent effect; procedure, shortened: as §1
SW780 = test: Growth inhibition of human SW780 cells measured after 1 hr by Celltiter-Glo luminescent cell viability assay; type: functional; details: SW780, 1 h; procedure, shortened: as §1
5637 = test: Growth inhibition of human 5637 cells measured after 1 hr by Celltiter-Glo luminescent cell viability assay; type: functional; details: Homo sapiens, 5637, 1 h
Procedure, shortened: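 Seeded at 10000 cells/well and grown 24 h, then exposed to 62.5–2000 μM (two-fold steps) or vehicle in growth medium for 1 h. Medium was replaced with normal medium for 24 h before CellTiter-Glo luminescence was read. Survival was expressed relative to vehicle, with quadruplicate wells, and GI50 was calculated.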

RT-4 [3] = test: Growth inhibition of human RT4 cells at 1000 uM measured after 15 to 60 mins by Celltiter-Glo luminescent cell viability assay relative to control; type: functional; details: read-out: GI; procedure, shortened: as §1
RT-4 [4] = test: Growth inhibition of human RT4 cells at 1000 uM measured after 5 mins by Celltiter-Glo luminescent cell viability assay; type: functional, cell-based; procedure, shortened: as §1
HL-60(TB) = test: Growth inhibition of human HL-60(TB) cells assessed as growth percent at 10 uM incubated for 48 hrs by sulforhodamine B assay relative to control; type: functional; details: HL-60, 48 h, read-out: Activity
SR = test: Growth inhibition of human SR cells assessed as growth percent at 10 uM incubated for 48 hrs by sulforhodamine B assay relative to control; type: functional; details: read-out: Activity
A549 = test: Growth inhibition of human A549/ATCC cells assessed as growth percent at 10 uM incubated for 48 hrs by sulforhodamine B assay relative to control; type: functional; details: A549, 48 h, read-out: Activity
NCI-H226 = test: Growth inhibition of human NCI-H226 cells assessed as growth percent at 10 uM incubated for 48 hrs by sulforhodamine B assay relative to control; type: functional; details: NCI-H226, 48 h, read-out: Activity
HCT-116 = test: Growth inhibition of human HCT116 cells assessed as growth percent at 10 uM incubated for 48 hrs by sulforhodamine B assay relative to control; type: functional; details: HCT-116, 48 h, read-out: Activity
SF-268 = test: Growth inhibition of human SF268 cells assessed as growth percent at 10 uM incubated for 48 hrs by sulforhodamine B assay relative to control; type: functional; details: SF-268, 48 h, read-out: Activity
SF-295 = test: Growth inhibition of human SF295 cells assessed as growth percent at 10 uM incubated for 48 hrs by sulforhodamine B assay relative to control; type: functional; details: SF-295, 48 h, read-out: Activity
Malme-3M = test: Growth inhibition of human MALME-3M cells assessed as growth percent at 10 uM incubated for 48 hrs by sulforhodamine B assay relative to control; type: functional; details: read-out: Activity
SK-MEL-2 = test: Growth inhibition of human SK-MEL-2 cells assessed as growth percent at 10 uM incubated for 48 hrs by sulforhodamine B assay relative to control; type: functional; details: SK-MEL-2, 48 h, read-out: Activity
IGROV-1 = test: Growth inhibition of human IGROV1 cells assessed as growth percent at 10 uM incubated for 48 hrs by sulforhodamine B assay relative to control; type: functional; details: IGROV-1, 48 h, read-out: Activity
OVCAR-3 = test: Growth inhibition of human OVCAR3 cells assessed as growth percent at 10 uM incubated for 48 hrs by sulforhodamine B assay relative to control; type: functional; details: OVCAR-3, 48 h, read-out: Activity
OVCAR-8 = test: Growth inhibition of human OVCAR8 cells assessed as growth percent at 10 uM incubated for 48 hrs by sulforhodamine B assay relative to control; type: functional; details: OVCAR-8, 48 h, read-out: Activity
CAKI-1 = test: Growth inhibition of human Caki1 cells assessed as growth percent at 10 uM incubated for 48 hrs by sulforhodamine B assay relative to control; type: functional; details: CAKI-1, 48 h, read-out: Activity
RT-112 [5] = test: Anticlonogenic activity against human RT112 cells assessed as no colony formation at 250 to 500 uM incubated for 1 hr measured after culturing in normal medium for 10 days by crystal violet staining assay; type: functional, cell-based
Procedure, shortened: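 Cells seeded at 500/well, treated 24 h later with 250 or 500 μM drug or vehicle for 1 h. Cells were then grown in normal media for 10 days, stained with 0.5% crystal violet in 20% MeOH/water at 4 °C for 5 min, washed, dried and imaged. Run in triplicate.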

UO-31 = test: Growth inhibition of human UO31 cells assessed as growth percent at 10 uM incubated for 48 hrs by sulforhodamine B assay relative to control; type: functional; details: UO-31, 48 h, read-out: Activity
DU-145 = test: Growth inhibition of human DU145 cells assessed as growth percent at 10 uM incubated for 48 hrs by sulforhodamine B assay relative to control; type: functional; details: DU-145, 48 h, read-out: Activity
J82 = test: Cell cycle arrest in human J82 cells assessed as increase in cell accumulation at sub-G1 phase at 250 to 500 uM incubated for 1 hr measured after culturing in normal medium for 24 hrs by propidium iodide/RNase staining based FACScan flow cytometry analysis; type: functional
Procedure, shortened: (§2)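 Seeded at 300,000 cells/well in triplicate per treatment; 24 h later exposed to 250 or 500 μM or vehicle for 1 h. After 24 h in normal media, media plus cells were collected, washed, fixed in cold 70% ethanol (4 °C, 30 min), treated with phosphate citric acid buffer, stained with PI/RNase and gated for sub-G1 by flow cytometry.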

RT-112 [6] = test: Induction of apoptosis in human RT112 cells assessed as increase in PARP cleavage at 500 uM incubated for 1 hr and measured immediately after treatment by Western blot analysis; type: functional, cell-based
Procedure, shortened: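 RT112 seeded 300,000/well; after 24 h, 250 or 500 μM or vehicle. Cells plus floating debris harvested immediately or 24 h after treatment, lysed in RIPA with protease inhibitors. About 30 μg protein heated 10 min at 95 °C with DTT, run on SDS-PAGE. Immunoblotted for PARP and caspase 9, Ran as loading control, ECL detection.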

Mus musculus = test: Antitumor activity against anesthetized BBN-induced bladder tumor mouse model assessed as increase in cleaved caspase 3 level in dysplasia region at 1500 uM administered via intravesical instillation treated for 1 hr administered as 2 doses at 24 hrs interval and measured at 24 hrs after final treatment by hematoxylin and eosin staining based immunohistochemical analysis; type: functional, organism-based
RT-112 [7] = test: Cell cycle arrest in human RT112 cells assessed as cell accumulation at sub-G1 phase at 500 uM incubated for 1 hr measured after culturing in normal medium for 24 hrs by propidium iodide/RNase staining based FACScan flow cytometry analysis; type: functional; procedure, shortened: as §2

SMILES: [Br-].[Br-].c1ccc([P+](CCCc2n(Cc3ccc4ccccc4c3)c3ccccc3[n+]2Cc2ccc3ccccc3c2)(c2ccccc2)c2ccccc2)cc1
- growth inhibition (GI) (RT-112 [1]): Active
- growth inhibition (GI) (RT-112 [2]): Tde
- GI50 (SW780): 200 µM
- GI50 5637: 200 µM
- inhibition of growth at 1000 µM (RT-4 [3]): 100%
- growth inhibition (GI) (RT-4 [4]): Active
- growth at 10 µM (HL-60(TB)): 22.6%
- growth at 10 µM (SR): 30.8%
- growth at 10 µM (A549): 80.2%
- growth at 10 µM (NCI-H226): 83.5%
- growth at 10 µM (HCT-116): 24.2%
- growth at 10 µM (SF-268): 79%
- growth at 10 µM (SF-295): 41.1%
- growth at 10 µM (Malme-3M): 65.2%
- growth at 10 µM (SK-MEL-2): 100%
- growth at 10 µM (IGROV-1): 20.8%
- growth at 10 µM (OVCAR-3): 75.8%
- growth at 10 µM (OVCAR-8): 70.2%
- growth at 10 µM (CAKI-1): 79.9%
- inhibition (RT-112 [5]): Active
- growth at 10 µM (UO-31): 61.2%
- growth at 10 µM (DU-145): 82.1%
- Activity (J82): Active
- Activity (RT-112 [6]): Active
- Activity (Mus musculus): Active
- Activity (RT-112 [7]): inactive

Source: ChEMBL document CHEMBL4312027, “Synthesis, characterization, and biological activity of a triphenylphosphonium-containing imidazolium salt against select bladder cancer cell lines” (Eur J Med Chem, 2020)
